According to ChEMBL document CHEMBL1157126, “Synthesis and biological activity of N(4)-phenylsubstituted-6-(2,4-dichloro phenylmethyl)-7H-pyrrolo[2,3-d]pyrimidine-2,4-diamines as vascular endothelial growth factor receptor-2 inhibitors and antiangiogenic and antitumor agents” (Bioorg Med Chem, 2010):
pIC50: −log10 of the molar value. The source made the active and inactive calls. No cut-off for these calls is given here.

Assays:
[1] = biological target: T1, Vascular endothelial growth factor receptor 2 (Homo sapiens, UniProt P35968); test: Inhibition of VEGFR2 phosphorylation in human U251 cells after 10 mins by FLISA; assay type: cell-based, U-251
T1 sequence (P35968 whole entry): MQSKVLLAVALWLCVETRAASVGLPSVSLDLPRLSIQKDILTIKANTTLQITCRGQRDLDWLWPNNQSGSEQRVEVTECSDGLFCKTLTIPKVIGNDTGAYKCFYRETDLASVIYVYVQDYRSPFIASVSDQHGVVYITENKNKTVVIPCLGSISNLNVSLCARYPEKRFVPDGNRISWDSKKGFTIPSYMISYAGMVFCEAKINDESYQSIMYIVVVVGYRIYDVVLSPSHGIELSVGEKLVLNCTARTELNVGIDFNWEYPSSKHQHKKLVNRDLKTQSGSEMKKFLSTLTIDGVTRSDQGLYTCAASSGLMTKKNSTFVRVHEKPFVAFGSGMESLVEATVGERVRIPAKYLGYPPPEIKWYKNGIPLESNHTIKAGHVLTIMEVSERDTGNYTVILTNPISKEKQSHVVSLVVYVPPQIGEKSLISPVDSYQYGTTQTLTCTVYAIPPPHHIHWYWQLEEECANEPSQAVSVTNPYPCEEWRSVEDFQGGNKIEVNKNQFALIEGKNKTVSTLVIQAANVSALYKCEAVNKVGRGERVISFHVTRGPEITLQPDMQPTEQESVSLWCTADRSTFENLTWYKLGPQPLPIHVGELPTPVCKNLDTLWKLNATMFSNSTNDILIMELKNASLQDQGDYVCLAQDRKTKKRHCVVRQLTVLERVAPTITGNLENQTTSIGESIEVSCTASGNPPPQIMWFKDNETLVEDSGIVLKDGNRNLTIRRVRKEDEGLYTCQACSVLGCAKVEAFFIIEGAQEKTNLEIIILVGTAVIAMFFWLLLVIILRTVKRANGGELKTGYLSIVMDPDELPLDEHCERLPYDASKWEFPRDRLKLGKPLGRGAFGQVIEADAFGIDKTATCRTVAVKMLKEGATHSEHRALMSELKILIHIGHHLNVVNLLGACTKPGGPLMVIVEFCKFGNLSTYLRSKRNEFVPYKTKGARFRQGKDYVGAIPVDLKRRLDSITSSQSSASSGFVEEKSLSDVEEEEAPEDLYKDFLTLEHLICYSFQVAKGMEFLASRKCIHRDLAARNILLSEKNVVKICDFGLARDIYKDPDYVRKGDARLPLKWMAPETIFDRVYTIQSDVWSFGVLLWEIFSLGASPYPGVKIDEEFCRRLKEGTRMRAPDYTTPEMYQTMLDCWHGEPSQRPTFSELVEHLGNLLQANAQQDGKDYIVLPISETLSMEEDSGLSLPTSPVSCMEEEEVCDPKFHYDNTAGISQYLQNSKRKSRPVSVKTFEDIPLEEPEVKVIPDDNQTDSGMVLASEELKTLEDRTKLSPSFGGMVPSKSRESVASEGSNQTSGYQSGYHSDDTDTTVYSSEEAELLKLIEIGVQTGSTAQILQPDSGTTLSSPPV

[2] = biological target: Vascular endothelial growth factor receptor 1 (Homo sapiens, UniProt P17948); test: Inhibition of VEGFR1 phosphorylation in human A498 cells after 10 mins by FLISA; assay type: cell-based
Sequence of Vascular endothelial growth factor receptor 1 (P17948 whole entry): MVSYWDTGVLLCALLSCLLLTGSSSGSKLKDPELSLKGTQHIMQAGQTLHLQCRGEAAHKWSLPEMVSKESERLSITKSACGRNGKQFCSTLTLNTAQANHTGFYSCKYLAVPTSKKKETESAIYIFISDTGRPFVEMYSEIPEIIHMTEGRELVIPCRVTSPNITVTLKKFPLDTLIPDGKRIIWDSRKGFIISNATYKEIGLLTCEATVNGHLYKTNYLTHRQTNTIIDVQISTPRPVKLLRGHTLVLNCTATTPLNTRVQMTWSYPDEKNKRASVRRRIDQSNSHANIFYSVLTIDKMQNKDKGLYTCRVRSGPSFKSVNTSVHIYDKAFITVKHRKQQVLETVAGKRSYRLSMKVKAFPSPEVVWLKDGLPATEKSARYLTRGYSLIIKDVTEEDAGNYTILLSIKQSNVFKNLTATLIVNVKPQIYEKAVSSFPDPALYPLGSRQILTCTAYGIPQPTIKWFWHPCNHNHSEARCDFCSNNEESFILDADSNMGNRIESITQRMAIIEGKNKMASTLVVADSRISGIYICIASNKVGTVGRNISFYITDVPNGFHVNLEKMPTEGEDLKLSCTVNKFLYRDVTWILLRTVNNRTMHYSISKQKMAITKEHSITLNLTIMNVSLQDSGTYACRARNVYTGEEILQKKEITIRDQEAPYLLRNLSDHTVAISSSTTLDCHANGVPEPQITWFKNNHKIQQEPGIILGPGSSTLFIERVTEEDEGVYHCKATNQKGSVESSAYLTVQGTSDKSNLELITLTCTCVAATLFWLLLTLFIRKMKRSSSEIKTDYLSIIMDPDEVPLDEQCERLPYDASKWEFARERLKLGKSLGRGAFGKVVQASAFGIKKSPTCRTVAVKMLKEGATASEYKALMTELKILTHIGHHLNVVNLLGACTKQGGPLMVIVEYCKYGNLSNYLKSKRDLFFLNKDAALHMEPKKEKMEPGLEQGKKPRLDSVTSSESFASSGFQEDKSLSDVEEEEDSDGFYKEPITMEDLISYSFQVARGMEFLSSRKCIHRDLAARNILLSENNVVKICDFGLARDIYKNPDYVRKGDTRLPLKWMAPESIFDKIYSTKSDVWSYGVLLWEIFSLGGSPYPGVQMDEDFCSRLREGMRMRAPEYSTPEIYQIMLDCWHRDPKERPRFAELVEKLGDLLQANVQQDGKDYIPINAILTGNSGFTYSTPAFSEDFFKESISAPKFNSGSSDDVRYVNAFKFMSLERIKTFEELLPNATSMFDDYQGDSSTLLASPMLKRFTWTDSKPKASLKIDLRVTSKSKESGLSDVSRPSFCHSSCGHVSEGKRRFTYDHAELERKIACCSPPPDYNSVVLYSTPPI

[3] = biological target: Epidermal growth factor receptor (Homo sapiens, UniProt P00533); test: Inhibition of EGFR phosphorylation in human A431 cells after 10 mins by FLISA; assay type: cell-based, A-431
Sequence of Epidermal growth factor receptor (P00533 whole entry): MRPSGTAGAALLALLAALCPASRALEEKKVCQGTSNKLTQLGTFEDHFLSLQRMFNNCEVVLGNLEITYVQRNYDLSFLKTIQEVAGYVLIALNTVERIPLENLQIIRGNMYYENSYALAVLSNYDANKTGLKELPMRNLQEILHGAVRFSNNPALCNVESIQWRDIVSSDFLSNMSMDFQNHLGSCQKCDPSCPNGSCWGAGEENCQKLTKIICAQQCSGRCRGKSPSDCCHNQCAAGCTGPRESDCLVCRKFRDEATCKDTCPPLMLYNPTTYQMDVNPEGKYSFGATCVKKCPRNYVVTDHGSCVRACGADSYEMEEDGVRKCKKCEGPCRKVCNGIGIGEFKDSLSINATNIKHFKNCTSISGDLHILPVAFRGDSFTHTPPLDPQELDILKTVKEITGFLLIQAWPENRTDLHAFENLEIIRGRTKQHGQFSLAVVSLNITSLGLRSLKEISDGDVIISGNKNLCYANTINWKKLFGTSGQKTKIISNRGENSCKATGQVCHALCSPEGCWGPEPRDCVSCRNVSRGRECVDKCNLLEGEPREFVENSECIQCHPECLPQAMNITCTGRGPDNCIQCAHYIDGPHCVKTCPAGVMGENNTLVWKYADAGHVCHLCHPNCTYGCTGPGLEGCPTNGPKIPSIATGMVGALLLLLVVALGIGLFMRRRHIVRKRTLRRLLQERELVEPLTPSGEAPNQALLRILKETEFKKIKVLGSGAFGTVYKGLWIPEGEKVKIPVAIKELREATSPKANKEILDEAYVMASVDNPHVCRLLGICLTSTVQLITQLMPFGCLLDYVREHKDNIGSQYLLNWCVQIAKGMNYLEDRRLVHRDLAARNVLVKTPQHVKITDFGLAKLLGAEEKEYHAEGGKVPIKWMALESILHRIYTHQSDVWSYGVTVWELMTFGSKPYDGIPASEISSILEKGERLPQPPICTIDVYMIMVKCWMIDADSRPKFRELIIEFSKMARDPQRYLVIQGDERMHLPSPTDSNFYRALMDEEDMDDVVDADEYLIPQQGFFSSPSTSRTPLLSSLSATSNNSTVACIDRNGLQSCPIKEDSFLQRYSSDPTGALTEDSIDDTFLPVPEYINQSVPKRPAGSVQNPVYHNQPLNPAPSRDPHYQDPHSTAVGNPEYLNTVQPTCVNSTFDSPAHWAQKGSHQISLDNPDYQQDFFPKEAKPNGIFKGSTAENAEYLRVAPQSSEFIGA

[4] = biological target: T2, Platelet-derived growth factor receptor beta (Homo sapiens, UniProt P09619); test: Inhibition of PDGFRbeta phosphorylation in human SF539 cells after 10 mins by FLISA
T2 sequence (P09619 whole entry): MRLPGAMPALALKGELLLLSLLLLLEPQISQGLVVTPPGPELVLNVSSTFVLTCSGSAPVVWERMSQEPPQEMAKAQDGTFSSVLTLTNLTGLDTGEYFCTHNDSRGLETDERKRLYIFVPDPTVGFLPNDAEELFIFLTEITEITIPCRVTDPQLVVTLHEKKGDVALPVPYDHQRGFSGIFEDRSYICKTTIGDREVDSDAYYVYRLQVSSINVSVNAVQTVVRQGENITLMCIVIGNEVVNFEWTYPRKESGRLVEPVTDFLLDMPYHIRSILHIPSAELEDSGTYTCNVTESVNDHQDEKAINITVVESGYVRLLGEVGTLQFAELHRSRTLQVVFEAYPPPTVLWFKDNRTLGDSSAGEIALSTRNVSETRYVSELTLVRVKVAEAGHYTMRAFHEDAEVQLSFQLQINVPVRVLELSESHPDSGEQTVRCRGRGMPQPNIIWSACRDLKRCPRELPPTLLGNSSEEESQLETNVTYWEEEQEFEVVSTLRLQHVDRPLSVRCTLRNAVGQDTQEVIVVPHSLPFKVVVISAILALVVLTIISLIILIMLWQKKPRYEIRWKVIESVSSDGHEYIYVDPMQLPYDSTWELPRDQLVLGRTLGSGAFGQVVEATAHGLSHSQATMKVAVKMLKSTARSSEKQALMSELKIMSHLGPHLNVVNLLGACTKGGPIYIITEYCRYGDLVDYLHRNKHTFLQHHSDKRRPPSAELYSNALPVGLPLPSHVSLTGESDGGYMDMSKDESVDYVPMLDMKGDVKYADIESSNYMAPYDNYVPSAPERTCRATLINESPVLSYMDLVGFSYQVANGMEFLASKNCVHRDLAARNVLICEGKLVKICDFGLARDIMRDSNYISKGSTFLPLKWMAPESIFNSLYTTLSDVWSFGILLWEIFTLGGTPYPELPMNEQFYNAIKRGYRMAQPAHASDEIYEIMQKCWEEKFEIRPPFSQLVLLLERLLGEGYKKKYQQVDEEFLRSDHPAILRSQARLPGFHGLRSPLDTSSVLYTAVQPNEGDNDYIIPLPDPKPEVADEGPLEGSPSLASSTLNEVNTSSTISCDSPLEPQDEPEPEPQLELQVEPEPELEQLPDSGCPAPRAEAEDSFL

A-431 = test: Antiproliferative activity against human A431 cells after 48 hrs by quant dye staining-based UV spectroscopy; assay type: functional, cell-based; settings: A-431, 48 h
[5] = biological target: T1, Vascular endothelial growth factor receptor 2; test: Ratio of semaxanib IC50 to compound IC50 for VEGFR2 phosphorylation in human U251 cells; assay type: cell-based; settings: U-251
B16-F10 [6] = settings: Mus musculus, 10 mg/kg
B16-F10 [7] = settings: Mus musculus, 10 mg/kg; remark: listed apart in the source
B16-F10 [8] = settings: Mus musculus, 10 mg/kg; remark: listed apart in the source
[9] = biological target: T2, Platelet-derived growth factor receptor beta; test: Inhibition of PDGF-stimulated PDGFRbeta phosphorylation expressed in human SF-539 cells by chemiluminescence assay
B16-F10 [10] = test: Antitumor activity against mouse B16F10 cells xenografted in NCr nu/nu mouse assessed as inhibition of tumor growth at 35 mg/kg, ip administered after 9 days of tumor implantation for weekly 3 times measured on day 28 post-implantation; assay type: functional, organism-based; set-up: dose 35 mg/kg
In short: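 B16-F10 cells (50,000) implanted SQ behind the ear of 8-week-old male athymic NCr nu/nu mice, 5–6/group, two experiments. IP dosing in sterile water (from 30 mM DMSO stocks) Mon/Wed/Fri from day 9; water-only shams. Length, width and depth measured by calipers three times weekly; volume = L×W×D. Growth rate is the linear-regression slope from day 9 to day 28. Mean ± SEM, one-way ANOVA.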

B16-F10 [11] = test: Antitumor activity against mouse B16F10 cells xenografted in NCr nu/nu mouse assessed as antiangiogenic activity-related decrease in tumor vascularity at 35 mg/kg, ip administered after 9 days of tumor implantation for weekly 3 times measured on day 28 post-implantation; assay type: functional, organism-based; set-up: dose 35 mg/kg
In short: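 50,000 B16-F10 melanoma cells injected SQ behind the ear of 8-week-old male athymic NCr nu/nu mice, 5–6 animals/group, two experiments. IP dosing in sterile water (from 30 mM DMSO stocks) Mon/Wed/Fri from day 9; shams got water. Tumors excised day 28, formalin-fixed, paraffin-embedded, H&E stained. Vessels counted per unit area in 5 fields at 100× and averaged. Mean ± SEM, one-way ANOVA, Neuman-Keuls.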

B16-F10 [12] = test: Antitumor activity against mouse B16F10 cells xenografted in NCr nu/nu mouse assessed as inhibition of lung metastasis at 35 mg/kg, ip administered after 9 days of tumor implantation for weekly 3 times measured on day 28 post-implantation by hematoxylin-eosin staining; assay type: functional, organism-based; set-up: dose 35 mg/kg
In short: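 Male athymic NCr nu/nu mice (8 weeks) received 50,000 B16-F10 cells SQ behind the ear, 5–6/group, two experiments. Drug given IP in sterile water (from 30 mM DMSO stocks) Mon/Wed/Fri starting day 9; shams received water. On day 28 lungs excised, formalin-fixed, paraffin-embedded. Metastases per lung lobe counted on three H&E sections. Mean ± SEM, one-way ANOVA with Neuman-Keuls.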

Row | pIC50 [1] | pIC50 [2] | pIC50 [3] | pIC50 [4] | pIC50 (A-431) | Ratio IC50 [5] | pIC50 [9] | SMILES | inhibition (B16-F10 [6]) | inhibition (B16-F10 [7]) | inhibition (B16-F10 [8]) | inhibition (B16-F10 [10]) | inhibition (B16-F10 [11]) | inhibition (B16-F10 [12])
1 | 5.85 | 3.80 | 4.34 | 3.76 | 4.58 | 8 |  | CC(C)c1ccc(Nc2nc(N)nc3[nH]c(Cc4ccc(Cl)cc4Cl)cc23)cc1 |  |  |  |  |  | 
2 | < 3.52 | 3.82 | < 3.52 | 3.66 | 5.35 |  |  | Clc1ccc(Cc2cc3c(Nc4cccc(Br)c4)ncnc3[nH]2)c(Cl)c1 |  |  |  |  |  | 
3 | < 3.52 | < 3.52 | < 3.52 | 3.85 | < 3.52 |  |  | C#Cc1cccc(Nc2ncnc3[nH]c(Cc4ccc(Cl)cc4Cl)cc23)c1 |  |  |  |  |  | 
4 | 4.34 | 4.15 | 5.60 | 4.61 | 5.31 | 0.26 |  | Nc1nc(Nc2ccc(Cl)cc2F)c2cc(Cc3ccc(Cl)cc3Cl)[nH]c2n1 |  |  |  |  |  | 
5 | < 3.52 | < 3.52 | < 3.52 | 3.77 | 3.72 |  |  | COc1ccc(OC)c(Cc2cc3c(Nc4cccc(Br)c4)ncnc3[nH]2)c1 |  |  |  |  |  | 
6 | 6.52 | 3.79 | 3.79 | 3.74 | 4.34 | 40 |  | Nc1nc(Nc2cccc(F)c2)c2cc(Cc3ccc(Cl)cc3Cl)[nH]c2n1 |  |  |  |  |  | 
7 | 3.95 | < 3.52 | 4.04 | < 3.52 | 4.86 |  |  | Nc1nc(Nc2ccc(C(F)(F)F)c(F)c2)c2cc(Cc3ccc(Cl)cc3Cl)[nH]c2n1 |  |  |  |  |  | 
8 | < 3.52 | < 3.52 | 4.48 | 3.96 | < 3.52 |  |  | FC(F)(F)c1cccc(Nc2ncnc3[nH]c(Cc4ccc(Cl)cc4Cl)cc23)c1 |  |  |  |  |  | 
9 | 4.57 | < 3.52 | < 3.52 | 3.74 | 5.02 |  |  | Cc1ccccc1Cc1cc2c(Nc3cccc(Br)c3)ncnc2[nH]1 |  |  |  |  |  | 
10 | < 3.52 | 3.79 | 4.02 | 4.37 | 3.80 |  |  | CC(C)c1ccccc1Nc1nc(N)nc2[nH]c(Cc3ccc(Cl)cc3Cl)cc12 |  |  |  |  |  | 
11 |  |  |  |  |  |  | 7.00 | Cc1[nH]c(/C=C2\C(=O)Nc3ccccc32)c(C)c1CCC(=O)O [ORANTINIB] | Active | Active | Active |  |  | 
12 | < 3.52 | 3.81 | 4.57 | < 3.52 | 3.71 |  |  | Nc1nc(Nc2cccc(C(F)(F)F)c2)c2cc(Cc3ccc(Cl)cc3Cl)[nH]c2n1 |  |  |  |  |  | 
13 | 7.00 | < 3.52 | < 3.52 | < 3.52 | 4.79 | 100 |  | Nc1nc(Nc2ccc(Br)cc2Cl)c2cc(Cc3ccc(Cl)cc3Cl)[nH]c2n1 |  |  |  | Active | Active | Active
14 | 4.07 | < 3.52 | 4.26 | < 3.52 | 5.02 |  |  | C#Cc1cccc(Nc2nc(N)nc3[nH]c(Cc4ccc(Cl)cc4Cl)cc23)c1 |  |  |  |  |  | 

Row | SMILES | pIC50 [1] | pIC50 [2] | pIC50 [3] | pIC50 [4] | pIC50 (A-431) | Ratio IC50 [5] | pIC50 [9] | inhibition (B16-F10 [6]) | inhibition (B16-F10 [7]) | inhibition (B16-F10 [8]) | inhibition (B16-F10 [10]) | inhibition (B16-F10 [11]) | inhibition (B16-F10 [12])
15 | Cc1ccccc1Cc1cc2c(Nc3cccc(Br)c3)nc(N)nc2[nH]1 |  |  |  | < 4.30 |  |  |  |  |  |  | Active | Active | Active
